Results on five molecules are retold here after ChEMBL document CHEMBL1150592, “New antimicrobial cycloartane triterpenes from Acalypha communis” (2002).

Assay [1] relates to Staphylococcus aureus. Kind of assay: Antimicrobial activity against methicillin-resistant Staphylococcus aureus 310 after 18 to 20 hrs by standard broth microdilution method. Type of assay: functional. Put shortly:
(§1)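 Broth microdilution: 5 μL overnight culture (1 × 10⁷ to 5 × 10⁷ CFU/ml) added to 0.1 mL broth containing drug at 0.03–128 μg/mL. Incubated 18–20 h at 37 °C. MIC = lowest concentration preventing visual turbidity. Strains from an in-house laboratory collection.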

Assay [2] has as its system Enterococcus faecium. Kind of assay: Antimicrobial activity against vancomycin-resistant Enterococcus faecium 379 after 18 to 20 hrs by standard broth microdilution method. The format is functional. In short, it runs like this:
as §1

Assay [3] relates to Escherichia coli. Kind of assay: Antimicrobial activity against Escherichia coli imp 389 after 18 to 20 hrs by standard broth microdilution method. Type of assay: functional. Put shortly: (§2)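 Broth microdilution in polystyrene plates. Each well held 0.1 mL of broth medium with drug at 0.03–128 μg/mL and received 5 μL of overnight broth culture adjusted to 1 × 10⁷ to 5 × 10⁷ CFU/ml. Plates were incubated 18–20 h at 37 °C. MIC was the lowest concentration with no visible turbidity. Strains came from a laboratory collection.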

Assay [4] deals with Staphylococcus aureus. Kind of assay: Antimicrobial activity against Staphylococcus aureus 375 after 18 to 20 hrs by standard broth microdilution method. Type of assay: functional. In short, it runs like this:
as §2

Assay [5] deals with Bacillus subtilis. Kind of assay: Antimicrobial activity against Bacillus subtilis PY79 after 18 to 20 hrs by standard broth microdilution method. The format is functional. In short, it runs like this:
as §2

Assay [6] relates to Staphylococcus aureus. Kind of assay: Antimicrobial activity against Staphylococcus aureus Smith infected in CD1 mouse at 64 mg/kg after 7 days. Also noted: dose 64 mg/kg. The format is functional, organism-based. In short, it runs like this: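 Female CD-1 mice weighing 20 ± 2 g were infected intraperitoneally with bacteria suspended in broth or in about 5% mucin, at an inoculum lethal to 95–100% of untreated mice within 48 h. A single drug dose was given 0.5 h after infection. Survival was scored at day 7, using five animals per dose level and three or four separate tests pooled.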

Assay [7] deals with Staphylococcus aureus. Kind of assay: Antimicrobial activity against Staphylococcus aureus Smith infected in CD1 mouse after 7 days. The format is functional. The settings on record: 168 h. Put shortly: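 Female CD-1 mice (20 ± 2 g) infected intraperitoneally with bacteria in broth or ~5% mucin, inoculum lethal to 95–100% of untreated mice within 48 h. Single dose given 0.5 h post-infection. Seven-day survival from three or four tests (five dose levels, five mice per level) pooled; ED50 by probit analysis.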

Structures are written as SMILES. In brackets after ≈: the same amount, converted by molar mass. Activity calls are given as the source filed them. The calls are words filed in the database; no cut-off is given here.

With `CC1(C)S[C@@H]2[C@H](NC(=O)Cc3ccccc3)C(=O)N2[C@H]1C(=O)O` [PENICILLIN G], the MIC in assay [1] was found to be 128 µg/mL (≈ 383 µM); in assay [2], 128 µg/mL (≈ 383 µM); in assay [3], 2 µg/mL (≈ 5.98 µM); in assay [4], 0.06 µg/mL (≈ 0.179 µM); in assay [5], 8 µg/mL (≈ 23.9 µM).
Take `C=C(CC[C@@H](C)[C@H]1[C@@H](O)C[C@@]2(C)[C@@H]3[C@@H](O)C[C@H]4[C@](C)(C(=O)O)[C@@H](O)CC[C@@]45C[C@@]35CC[C@]12C)C(C)C`: the ED50 result in assay [6] was “inactive”. The MIC in assay [1] is > 128 µg/mL; in assay [2], 8 µg/mL (≈ 15.9 µM); in assay [3], > 128 µg/mL; in assay [4] it was 16 µg/mL (≈ 31.8 µM); in assay [5] it was 16 µg/mL (≈ 31.8 µM).
In assay [7], `CN[C@H](CC(C)C)C(=O)N[C@H]1C(=O)N[C@@H](CC(N)=O)C(=O)N[C@H]2C(=O)N[C@H]3C(=O)N[C@H](C(=O)N[C@H](C(=O)O)c4cc(O)cc(O)c4-c4cc3ccc4O)[C@H](O)c3ccc(c(Cl)c3)Oc3cc2cc(c3O[C@@H]2O[C@H](CO)[C@@H](O)[C@H](O)[C@H]2O[C@H]2C[C@](C)(N)[C@H](O)[C@H](C)O2)Oc2ccc(cc2Cl)[C@H]1O` [VANCOMYCIN] had an ED50 of 1 mg/kg.
As to `CC(C)=CCC[C@@H](C)[C@H]1C[C@H](O)[C@@]2(C)[C@@H]3CC[C@H]4[C@](C)(C(=O)O)[C@@H](O)C[C@H](O)[C@@]45C[C@@]35CC[C@]12C`, the MIC is 128 µg/mL (≈ 262 µM) in assay [1]; 32 µg/mL (≈ 65.5 µM) in assay [2]; > 128 µg/mL in assay [3]; 32 µg/mL (≈ 65.5 µM) in assay [4]; 64 µg/mL (≈ 131 µM) in assay [5].
`CC(C)=CCC[C@@H](C)[C@H]1[C@H](O)C[C@@]2(C)[C@@H]3CC[C@H]4[C@](C)(C(=O)O)[C@@H](O)C[C@H](O)[C@@]45C[C@@]35CC[C@]12C`: the MIC in assay [1] turned out to be 64 µg/mL (≈ 131 µM); in assay [2] it was 8 µg/mL (≈ 16.4 µM); in assay [3] it was 64 µg/mL (≈ 131 µM); in assay [4], 32 µg/mL (≈ 65.5 µM); in assay [5], 32 µg/mL (≈ 65.5 µM).
